TAAR1 ag = human TAAR1 agonism; activation, % at 3 µM; CHO RD-HGA16 TAAR1, Fluo-8 calcium fluorescence; vehicle wells 0%, saturating PEA agonist 100%; actives 0.99% (n = 360,000); Q96RJ0; AID 624467;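 active = activation above the mean activation of all test compounds in the run plus 3 SD, cut at about 38% in these data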
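Assay system – CHO-derived RD-HGA16 cells with stable Gα16 and human TAAR1 · Compound dosing – one-point dosing at 3 µM (nominal) · Incubation – 17-24 h seeding, 75 min 37 °C dye, 30 min RT · Measured by – kinetic Fluo-8 calcium fluorescence · Control set – DMSO vehicle as 0%, PEA at EC100 as 100% · Repeats – single well for each compound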
V1R ag counter = activates human V1a receptor in oxytocin agonist counter-screen; CHO-V1R cells, Fluo-8 calcium fluorescence, agonist mode; 0% DMSO, 100% 3 nM vasopressin; actives 0.25% (n = 320,000); P37288; activation, % at 3 µM;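 active = activation above the mean activation of all tested compounds plus 3 SD, per screening run, cut at about 20% in these data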;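 also: signal is peak over basal fluorescence ratio across a 100 second FLIPR read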
Target sequence (P37288 whole entry, looked up): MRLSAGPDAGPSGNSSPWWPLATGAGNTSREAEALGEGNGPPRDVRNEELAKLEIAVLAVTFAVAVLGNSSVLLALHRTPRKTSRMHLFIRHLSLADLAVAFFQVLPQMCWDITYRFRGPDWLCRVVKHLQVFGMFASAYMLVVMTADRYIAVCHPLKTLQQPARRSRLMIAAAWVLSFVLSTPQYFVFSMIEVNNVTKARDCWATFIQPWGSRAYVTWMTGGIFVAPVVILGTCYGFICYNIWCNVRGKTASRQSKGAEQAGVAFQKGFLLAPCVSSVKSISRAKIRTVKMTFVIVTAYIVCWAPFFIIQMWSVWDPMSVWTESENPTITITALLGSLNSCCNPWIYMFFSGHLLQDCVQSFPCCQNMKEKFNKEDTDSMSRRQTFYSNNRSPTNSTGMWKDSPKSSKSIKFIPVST
OXTR potentiator = human OXTR potentiation; P30559; CHO-OTR cells, Fluo-8 calcium fluorescence, potentiator mode; 0% = oxytocin EC15, 100% = EC100; activation, % at 3 µM; actives 0.061% (n = 320,000); AID 2445;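 active = activation above that plate's cutoff, the mean activation of tested compounds plus 3 SD, cut at about 6.6% in these data, passing the limit was not always enough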
Target sequence (P30559 whole entry, looked up): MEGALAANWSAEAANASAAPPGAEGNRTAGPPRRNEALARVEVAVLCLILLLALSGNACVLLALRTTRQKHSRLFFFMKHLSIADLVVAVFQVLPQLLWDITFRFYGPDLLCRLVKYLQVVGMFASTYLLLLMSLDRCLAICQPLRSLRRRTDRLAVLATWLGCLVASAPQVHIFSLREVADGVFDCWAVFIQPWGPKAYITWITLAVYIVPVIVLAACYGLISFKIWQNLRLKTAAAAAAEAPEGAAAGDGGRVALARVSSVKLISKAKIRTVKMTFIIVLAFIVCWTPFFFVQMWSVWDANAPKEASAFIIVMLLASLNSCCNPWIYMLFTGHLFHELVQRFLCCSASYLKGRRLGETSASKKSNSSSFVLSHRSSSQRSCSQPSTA
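Assay system: CHO-OTR cells, human receptor / Also added: oxytocin at about EC15, sub-maximal agonist stimulus / Dosing: single dose, 3.0 µM nominal final compound concentration / Incubation: 6 min pre-incubation, 100 s read / Technique: Fluo-8 calcium dye fluorescence / Read-out: % activation vs EC15 and EC100 oxytocin / Benchmarks: EC15 oxytocin low, 75 nM oxytocin high / Replicates: singlicate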
OXTR ag = human OXTR agonism | P30559 | CHO-OTR cells, Fluo-8 calcium fluorescence; normalized: DMSO 0%, oxytocin 100% | activation, % at 3 µM | actives 0.32% (n = 320,000);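 active = activation above the mean of all tested compounds plus 3 SD, cutoff set per screening run, cut at about 20% in these data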;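 also: peak over basal fluorescence ratio from a 100 s FLIPR kinetic read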
TAAR1 antagonist = antagonists of human TAAR1 | inhibition, % at 3 µM | AID 624466 | Q96RJ0 | actives 1.5% (n = 360,000) | CHO RD-HGA16 TAAR1, Fluo-8 calcium fluorescence, antagonist;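 active = inhibition above a per-plate cutoff, the mean inhibition of test compounds on that plate plus 3 SD, cut at about 49% in these data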
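Test system – hTAAR1-expressing CHO RD-HGA16 cells, Gα16-coupled · Also added – β-PEA at EC80 concentration, post-compound challenge · Compound – 3 µM, single point · Incubation – dye loading 75 min at 37 °C, then 30 min room temperature · Measured by – Fluo-8 intracellular calcium dye fluorescence, real-time kinetic reads · Benchmarks – vehicle and agonist controls · Replicates – singlicate, one well per test compound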
TAAR1 nonsel count = nonselective antagonist in TAAR1 antagonist counter-screen | shares compounds with TAAR1 antagonist | counterscreen cell line, calcium fluorescence, antagonist mode | inhibition, % at 3 µM | actives 77% (n = 2,400) | AID 651780; in the data active = inhibition above about 22%;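 also: CHO-Ga16 host cells stimulated with ATP at an EC80 level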
TAAR1 ant conf = human TAAR1 antagonism, confirmed. actives 40% (n = 2,400). inhibition, % at 3 µM. AID 651785. TAAR1-expressing cells, fluorescence antagonist read-out. shares compounds with TAAR1 antagonist; in the data active = inhibition above about 49%;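 also: CHO-Ga16 host cells challenged with agonist PEA near its EC80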
Ga16 ag counter = nonselective Ga16 agonist in TAAR1 antagonist counter-screen; activation, % at 3 µM; Ga16-expressing cells, calcium fluorescence, agonist counterscreen; shares compounds with TAAR1 antagonist; AID 651953; actives 18% (n = 2,400); in the data active = activation above about 12%
TAAR1 ag counter = activates human TAAR1 in antagonist counter-screen; shares compounds with TAAR1 antagonist; hTAAR1 cell line, fluorescence activation, agonist mode; activation, % at 3 µM; actives 2% (n = 2,400); in the data active = activation above about 37%;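 also: CHO cells stably expressing TAAR1 with calcium dye readout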
Large screens that a line does not name were inactive (follow-up assays come after a bar, where shown). In the library only some 2.3% were active in any assay of this set; here they are far more common.

Cc1ccc(C)c(NC(=O)/C(C#N)=C/c2cn(CC(=O)NCc3ccco3)c3ccccc23)c1	TAAR1 antagonist 103 | TAAR1 nonsel count inactive | TAAR1 ant conf inactive | Ga16 ag counter inactive | TAAR1 ag counter inactive
c1ccc(-c2c(-c3ccccc3)n(Cc3ccco3)c3ncnc(NCCCn4ccnc4)c23)cc1	TAAR1 antagonist 61 | TAAR1 nonsel count 25 | TAAR1 ant conf inactive | Ga16 ag counter 22 | TAAR1 ag counter 40
Nc1nc2cc3c(cc2cc1C(=O)NCCc1c[nH]c2ccccc12)OCO3	TAAR1 antagonist 52 (no result: V1R ag counter, OXTR potentiator, OXTR ag) | TAAR1 nonsel count 45 | TAAR1 ant conf inactive | Ga16 ag counter 13 | TAAR1 ag counter inactive
N#C/C(=C/c1ccc(O)cc1)C(=O)NCc1ccc(Cl)cc1	none
CN(C(=O)c1cnc(N2CCN(c3ncccn3)CC2)c2ccccc12)c1ccc(Cl)cc1	TAAR1 antagonist 50.9 | TAAR1 nonsel count inactive | TAAR1 ant conf inactive | Ga16 ag counter inactive | TAAR1 ag counter inactive
COc1ccc(N(Cc2cc3ccccc3[nH]c2=O)S(=O)(=O)c2ccccc2)cc1	none
COc1ccc2c(c1)CC/C(=C\c1ccc(OC)c(Cn3cccn3)c1)C2=O	TAAR1 antagonist 60 | TAAR1 nonsel count 34 | TAAR1 ant conf 51 | Ga16 ag counter inactive | TAAR1 ag counter inactive
CC1CN(c2ccc(C(=O)c3ccccc3C(=O)O)cc2[N+](=O)[O-])CC(C)O1 (centres undefined)	none
O=C(NCc1ccccc1)c1ccc(NC(=O)C2CCCCC2)cc1	none (no result: V1R ag counter, OXTR potentiator, OXTR ag)
CC(C)=C1C2CCC1C(C(=O)Nc1cc(C)cc(C)c1)C2C(=O)O (centres undefined)	none
CN(C1CCCCC1)S(=O)(=O)c1ccc(NC(=O)c2ccc(Br)o2)cc1	TAAR1 antagonist 63 | TAAR1 nonsel count 23 | TAAR1 ant conf inactive | Ga16 ag counter inactive | TAAR1 ag counter inactive
COc1cc(/C=N/NC(=O)c2csc3c2CCCC3)ccc1OCCN1CCOCC1	none
C#CCOc1ccccc1/C=N/NC(=O)c1ccccc1OCc1ccccc1	TAAR1 antagonist 56 | TAAR1 nonsel count inactive | TAAR1 ant conf inactive | Ga16 ag counter inactive | TAAR1 ag counter inactive
O=C(Nc1cccc(NC(=O)c2cncc(Br)c2)c1)c1cncc(Br)c1	TAAR1 antagonist 67 | TAAR1 nonsel count 29 | TAAR1 ant conf 52 | Ga16 ag counter 17 | TAAR1 ag counter inactive
CN(C)c1ccc(Nc2nc(N)c([N+](=O)[O-])c(N3CCOCC3)n2)cc1	TAAR1 antagonist 54 | TAAR1 nonsel count 22 | TAAR1 ant conf inactive | Ga16 ag counter inactive | TAAR1 ag counter inactive
COc1ccc(-c2ccc(C(=O)NCC3CCOCC3)c3occc23)c(C)c1	TAAR1 antagonist 59.4 (no result: V1R ag counter, OXTR potentiator, OXTR ag) | TAAR1 nonsel count 32.2 | TAAR1 ant conf 58.1 | Ga16 ag counter inactive | TAAR1 ag counter inactive
Cc1ccc(-c2cc(C(=O)Nc3c(C)n(C)n(-c4ccccc4)c3=O)c3ccccc3n2)cc1	TAAR1 antagonist 49 | TAAR1 nonsel count 30 | TAAR1 ant conf inactive | Ga16 ag counter inactive | TAAR1 ag counter inactive
CC(=O)Nc1ccc(/C=C/c2nc3ccccc3o2)cc1	none
O=C(c1ccccc1)c1ccc(OCC(O)CNC2CCCc3ccccc32)cc1 (centres undefined)	none
COc1cscc1C(=O)O	none
CCCc1cc(C(=O)Nc2ccc(C(=O)c3ccc(C)cc3)cc2)n(C)n1	TAAR1 antagonist 64 | TAAR1 nonsel count 29 | TAAR1 ant conf 49 | Ga16 ag counter inactive | TAAR1 ag counter inactive
CCN(CC)CCNc1ncnc2c1sc1nc(N3CCCC3)c3c(c12)CC(C)(C)OC3	none
Cc1cccc(/C=N/NC(=O)c2ccccc2OCc2cccc(Br)c2)n1	TAAR1 antagonist 64 | TAAR1 nonsel count 22 | TAAR1 ant conf inactive | Ga16 ag counter inactive | TAAR1 ag counter inactive
CCCCSc1nc(O)cc(=O)n1CC	none
Cc1ccccc1NC(=O)CON=C(N)c1ccccc1	none
COc1ccc(-c2ccc(C(=O)Nc3cc(OC)c(OC)c(OC)c3)c3occc23)c(C)c1	TAAR1 antagonist 61.5 (no result: V1R ag counter, OXTR potentiator, OXTR ag) | TAAR1 nonsel count 30.2 | TAAR1 ant conf 48.6 | Ga16 ag counter inactive | TAAR1 ag counter inactive
COc1ccccc1N1CCN(C(=O)c2ccc(-c3nc4ccccc4s3)o2)CC1	TAAR1 antagonist 54 | TAAR1 nonsel count 22 | TAAR1 ant conf inactive | Ga16 ag counter inactive | TAAR1 ag counter inactive
C=CCn1c(=S)[nH]c2cc(C(=O)Nc3ccc(OC)c(OC)c3)ccc2c1=O	TAAR1 antagonist 62 | TAAR1 nonsel count 33 | TAAR1 ant conf inactive | Ga16 ag counter 12 | TAAR1 ag counter inactive
COc1cc2c(cc1OC)-c1nnc(-c3cccs3)n1C(C)(C)C2	TAAR1 antagonist 50 | TAAR1 nonsel count inactive | TAAR1 ant conf inactive | Ga16 ag counter inactive | TAAR1 ag counter inactive
C=CCOC(=O)C1=C[C@H](c2cn(C(C)=O)c3ccccc23)C[C@H](OCc2ccc(CO)cc2)O1	TAAR1 antagonist 75 | TAAR1 nonsel count 38 | TAAR1 ant conf 52 | Ga16 ag counter inactive | TAAR1 ag counter inactive
CCCCC(=O)Nc1ccc(C(=O)Nc2ccc(S(=O)(=O)N3CCCC3)cc2)cc1	none (no result: TAAR1 ag, TAAR1 antagonist) | TAAR1 nonsel count inactive | Ga16 ag counter inactive
Cc1cc(C)n(CC(O)Cn2c3ccc(Cl)cc3c3cc(Cl)ccc32)c(=O)n1 (centres undefined)	none
CCOc1ccc(OCC)c(NC(=O)Nc2ccc3c(c2)N(C)C(=O)CS3)c1	TAAR1 antagonist 56 | TAAR1 nonsel count 22 | TAAR1 ant conf inactive | Ga16 ag counter inactive | TAAR1 ag counter inactive
CN(c1ccccc1)S(=O)(=O)c1ccc(C(=O)NNC(=O)c2ccccc2F)cc1	none
COc1cccc(-c2csc(N3CCN(C(=O)Nc4ccc(F)cc4)CC3)n2)c1	TAAR1 antagonist 79 | TAAR1 nonsel count 55 | TAAR1 ant conf 64 | Ga16 ag counter inactive | TAAR1 ag counter inactive
Clc1cccc(Cl)c1/C=C/c1ccn[nH]1	none
COc1cc(/C=N/NC(=O)CSc2cc(C)c(Br)cc2C)ccc1O	TAAR1 antagonist 66 | TAAR1 nonsel count 38 | TAAR1 ant conf 59 | Ga16 ag counter 13 | TAAR1 ag counter inactive
